Assay results: ChEMBL document CHEMBL1275337, “Biflavonoids from Torreya nucifera displaying SARS-CoV 3CL(pro) inhibition” (Bioorg Med Chem, 2010)

Experiments:
[1] = molecular target: Replicase polyprotein 1ab (Severe acute respiratory syndrome-related coronavirus) (UniProt P0C6X7); test: Inhibition of SARS coronavirus 3C-like protease at 200 uM after 60 mins by FRET assay
[2] = molecular target: T1, Replicase polyprotein 1ab (Severe acute respiratory syndrome-related coronavirus, UniProt P0C6X7); test: Inhibition of SARS coronavirus 3C-like protease after 60 mins by FRET assay
[3] = molecular target: T1, Replicase polyprotein 1ab; test: Non-competitive inhibition of SARS coronavirus 3C-like protease by Dixon plot analysis
Method in brief: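 Inhibition mode comes from FRET protease rates at substrate concentrations of 2.5, 5.0 and 10.0 µM across several inhibitor concentrations. Ki is taken from Dixon (1/V versus [I]) and Lineweaver-Burk plots; type is assigned from Vmax versus inhibitor concentration. Triplicate experiments.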

Structure (SMILES)	inhibition [1]	IC50 [2]	Ki [3]
CC(C)c1cc2c(cc1O)[C@@]1(C)CCCC(C)(C)[C@@H]1CC2 [FERRUGINOL]	92.7%	49.6 µM	–
COc1cc(O)c2c(=O)cc(-c3ccc(OC)c(-c4c(O)cc(O)c5c(=O)cc(-c6ccc(O)cc6)oc45)c3)oc2c1 [GINKGETIN]	–	32 µM	30.2 µM
COc1ccc(-c2cc(=O)c3c(O)cc(O)c(-c4cc(-c5cc(=O)c6c(O)cc(OC)cc6o5)ccc4OC)c3o2)cc1 [SCIADOPITISIN]	–	38.4 µM	35.6 µM
COc1ccc(-c2cc(=O)c3c(O)cc(O)cc3o2)cc1-c1c(O)cc(O)c2c(=O)cc(-c3ccc(O)cc3)oc12 [BILOBETIN]	–	72.3 µM	80.4 µM
O=c1cc(-c2ccc(O)c(-c3c(O)cc(O)c4c(=O)cc(-c5ccc(O)cc5)oc34)c2)oc2cc(O)cc(O)c12 [AMENTOFLAVONE]	–	–	13.8 µM
O=c1cc(-c2ccc(O)c(O)c2)oc2cc(O)cc(O)c12 [LUTEOLIN]	–	20 µM	–
CC(C)c1cc2c(cc1O)[C@@]1(C)CC[C@H](O)C(C)(C)[C@@H]1CC2 [HINOKIOL]	39.1%	233 µM	–
CC(C)c1cc2c(cc1O)[C@@]1(C)CCC[C@@](C)(C=O)[C@@H]1CC2 [18-OXOFERRUGINOL]	70.5%	163 µM	–
CC(=O)Oc1cc2c(cc1C(C)C)CC[C@H]1[C@](C)(CO)CCC[C@]21C	78.6%	129 µM	–
COC(=O)[C@]1(C)CCC[C@]2(C)c3ccc(C(C)C)cc3CC[C@@H]12 [METHYL DEHYDROABIETATE]	46.7%	207 µM	–
C=C[C@@]1(C)CC[C@H]2C(=CC[C@@H]3[C@]2(C)CCC[C@@]3(C)C(=O)O)C1 [ISOPIMARIC ACID]	28.9%	283 µM	–
O=c1cc(-c2ccc(O)cc2)oc2cc(O)cc(O)c12 [APIGENIN]	40%	281 µM	–
CC(C)c1cc2c(cc1O)[C@@]1(C)CCC[C@@](C)(CO)[C@@H]1CC2 [18-HYDROXYFERRUGINOL]	45.8%	221 µM	–
C=C1CC[C@H]2[C@](C)(CO)CCC[C@]2(C)[C@H]1CC/C(C)=C\CO [KAYADIOL]	75.2%	138 µM	–
CC(C)C1=CC2=CC[C@@H]3[C@](C)(CCC[C@@]3(C)C(=O)O)[C@H]2CC1 [ABIETIC ACID]	58%	189 µM	–
